As usually defined, the Ki is a dissociation constant, usually derived from enzyme kinetics or from competition with a known ligand. Low values mean tighter binding, high ones weaker binding.

Here are results for 15 molecules from ChEMBL document CHEMBL2417388, “Design and synthesis of (4E)-4-(4-substitutedbenzylideneamino)-3-substituted-2,3-dihydro-2-thioxothiazole-5-carbonitrile as novel A2A receptor antagonists” (Bioorg Med Chem, 2013).

Each structure is given as a SMILES string. Activity calls are given as the source filed them. The rule behind the calls is not given here.

For one test, the system named is HEK293. Put plainly: Selectivity ratio of Ki for human A1 receptor expressed in HEK293 cell membranes to Ki for human A2A receptor expressed in HEK293 cell membranes. Type of test: cell-based.
In the next test the target is T1, Adenosine receptor A1 (Homo sapiens, UniProt P30542).
T1 sequence (P30542 whole entry): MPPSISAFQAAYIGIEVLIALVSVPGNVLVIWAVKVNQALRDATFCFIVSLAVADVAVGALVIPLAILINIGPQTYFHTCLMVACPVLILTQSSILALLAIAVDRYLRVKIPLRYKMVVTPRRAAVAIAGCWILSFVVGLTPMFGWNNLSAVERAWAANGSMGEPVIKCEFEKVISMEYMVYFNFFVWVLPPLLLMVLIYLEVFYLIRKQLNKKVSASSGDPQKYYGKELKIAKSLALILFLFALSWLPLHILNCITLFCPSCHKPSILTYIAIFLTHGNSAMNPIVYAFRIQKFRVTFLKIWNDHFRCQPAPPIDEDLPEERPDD
Put plainly: Displacement of [3H]DPCPX from human A1 receptor expressed in HEK293 cell membranes after 60 mins by scintillation counting. Background: Displacement assays read how much labelled ligand stays bound in the presence of the test substance.

Another test has as its target Adenosine receptor A2a (Homo sapiens, UniProt P29274). Description: Displacement of [3H]ZM241385 from human A2A receptor expressed in HEK293 cell membranes after 60 mins by scintillation counting.
The test system of test [1] is Mus musculus. Description: Inhibition of haloperidol-induced catalepsy in Swiss albino mouse at 5 to 20 mg/kg, ip administered 30 mins prior haloperidol challenge measured after 120 mins. In kind it is functional, organism-based. The method, boiled down:
(§1)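 Adult male Swiss albino mice (4–6 weeks, 20–30 g), four per group. Compound given ip at 5–20 mg/kg, with 1% acacia in saline as vehicle control. […] Catalepsy scored over time up to 120 min. Mean ± SEM, n = 4, one-way ANOVA and Kruskal–Wallis test.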

For test [2], the system named is Mus musculus. Put plainly: Inhibition of haloperidol-induced catalepsy in Swiss albino mouse at 10 mg/kg, ip administered 30 mins prior haloperidol challenge measured after 120 mins. Type of test: functional, organism-based. Also on record: dose 10 mg/kg. In outline:
as §1

Chain of Adenosine receptor A2a (P29274 whole entry): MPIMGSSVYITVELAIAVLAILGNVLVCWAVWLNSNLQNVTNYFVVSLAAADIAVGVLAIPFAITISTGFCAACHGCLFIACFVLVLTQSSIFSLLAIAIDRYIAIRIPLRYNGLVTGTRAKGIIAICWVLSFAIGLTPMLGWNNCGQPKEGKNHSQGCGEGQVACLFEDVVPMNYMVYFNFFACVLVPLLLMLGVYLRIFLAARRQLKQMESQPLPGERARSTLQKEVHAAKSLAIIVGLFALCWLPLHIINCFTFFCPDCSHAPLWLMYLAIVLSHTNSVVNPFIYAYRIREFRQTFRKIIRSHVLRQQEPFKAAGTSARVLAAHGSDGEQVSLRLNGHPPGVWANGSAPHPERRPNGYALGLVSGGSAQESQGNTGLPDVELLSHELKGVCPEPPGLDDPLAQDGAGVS

`CCn1c(/N=C/c2ccc(F)cc2)c(C#N)sc1=S`: the Ratio Ki in the test with HEK293 was 5.3e-05. The molecule also gave an inhibition constant (Ki) at Adenosine receptor A1 of 0.00059 nM.

On to `CCn1c(/N=C/c2ccc(Cl)cc2)c(C#N)sc1=S`, for which the inhibition constant Ki on Adenosine receptor A2a stood at 1.44 nM; at Adenosine receptor A1, 19.8 nM. The Ratio Ki with HEK293 was 13.8.

Turning to `CCCCn1c(/N=C/c2ccc(Cl)cc2)c(C#N)sc1=S`, in the test on HEK293, the Ratio Ki was 2570.

Turning to `CCCCn1c(/N=C/c2ccc(F)cc2)c(C#N)sc1=S`, the inhibition constant (Ki) at Adenosine receptor A2a is 0.027 nM; at Adenosine receptor A1 it was 16.7 nM. The Ratio Ki in the test on HEK293 came to 619.

As for `N#Cc1sc(=S)n(CCc2ccccc2)c1/N=C/c1ccc(Br)cc1`, the Ki was 0.067 nM at Adenosine receptor A2a and 0.25 nM at Adenosine receptor A1. Moreover, in the test on HEK293, the Ratio Ki came to 3.73.

For `CCCn1c(/N=C/c2ccc(Cl)cc2)c(C#N)sc1=S`, in the test on HEK293, the Ratio Ki came out at 0.042.

As to `N#Cc1sc(=S)n(-c2ccccc2)c1/N=C/c1ccc(F)cc1`, the Ki at Adenosine receptor A2a came out at 0.0047 nM; at Adenosine receptor A1 it was 0.00063 nM. Besides, the Ratio Ki in the test on HEK293 was determined as 0.13.

With `N#Cc1sc(=S)n(-c2ccccc2)c1/N=C/c1ccc(Cl)cc1`, in the test on HEK293, the Ratio Ki was 2950.

In the case of `N#Cc1sc(=S)n(CCc2ccccc2)c1/N=C/c1ccc(F)cc1`, the Ki on Adenosine receptor A2a worked out at 2.64 nM; on Adenosine receptor A1 it was 889 nM. In the test with HEK293, the Ratio Ki stood at 337.

For `N#Cc1sc(=S)n(-c2ccccc2)c1/N=C/c1ccc(Br)cc1`, the inhibition entry in the test with Mus musculus [1] and in the test with Mus musculus [2] was “Active” throughout.

As for `CCCCn1c(/N=C/c2ccc(Br)cc2)c(C#N)sc1=S`, in the test on HEK293, the Ratio Ki was 0.013.

For the molecule `Nc1nc2c(cnn2CCc2ccccc2)c2nc(-c3ccco3)nn12`, the inhibition entry in the test on Mus musculus [1] and in the test on Mus musculus [2] was “Active” each time.

Turning to `CCCn1c(/N=C/c2ccc(F)cc2)c(C#N)sc1=S`, in the test with HEK293, the Ratio Ki is 3390.

`CCCn1c(/N=C/c2ccc(Br)cc2)c(C#N)sc1=S`: the Ki amounted to 1.8 nM at Adenosine receptor A2a and 607 nM on Adenosine receptor A1. Also, the Ratio Ki in the test on HEK293 came to 337.

For `CCn1c(/N=C/c2ccc(Br)cc2)c(C#N)sc1=S`, in the test with HEK293, the Ratio Ki was found to be 0.074. Affinity on Adenosine receptor A1 was put at a Ki of 0.00074 nM.
